The target in test [1] is T1, Prostaglandin E2 receptor EP4 subtype (Homo sapiens, UniProt P35408). Description: Displacement of [3H]PGE2 from human prostanoid EP4 receptor expressed in HEK293-EBNA cells after 60 mins by scintillation counting. In kind it is cell-based. On the technique in general: Displacement assays read how much labelled ligand stays bound in the presence of the test substance.

For test [2], the target named is Prostaglandin E2 receptor EP2 subtype (Homo sapiens, UniProt P43116). Put plainly: Displacement of [3H]PGE2 from human prostanoid EP2 receptor expressed in HEK293-EBNA cells after 60 mins by scintillation counting. In kind it is cell-based.
For test [3], the target named is T2, Prostaglandin D2 receptor (Homo sapiens, UniProt Q13258).
T2 sequence (Q13258 whole entry): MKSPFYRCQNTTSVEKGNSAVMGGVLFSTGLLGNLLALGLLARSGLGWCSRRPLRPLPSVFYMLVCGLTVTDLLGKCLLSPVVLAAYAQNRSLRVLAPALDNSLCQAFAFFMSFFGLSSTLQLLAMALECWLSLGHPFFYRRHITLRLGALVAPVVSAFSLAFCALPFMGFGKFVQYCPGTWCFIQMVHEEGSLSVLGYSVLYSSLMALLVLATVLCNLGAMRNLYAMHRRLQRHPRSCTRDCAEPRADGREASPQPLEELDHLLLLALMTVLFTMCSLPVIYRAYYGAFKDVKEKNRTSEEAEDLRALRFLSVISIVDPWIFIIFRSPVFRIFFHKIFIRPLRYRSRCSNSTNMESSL
Put plainly: Displacement of [3H]PGD2 from human Prostanoid DP1 receptor expressed in HEK293-EBNA cells after 60 mins by scintillation counting. In kind it is cell-based.

In another test the target is Prostacyclin receptor (Homo sapiens, UniProt P43119). Put plainly: Displacement of [3H]iloprost from human prostanoid IP receptor expressed in HEK293-EBNA cells after 60 mins by scintillation counting. In kind it is cell-based.
The target of test [4] is T3, Prostaglandin D2 receptor 2 (Homo sapiens, UniProt Q9Y5Y4).
T3 sequence (Q9Y5Y4 whole entry): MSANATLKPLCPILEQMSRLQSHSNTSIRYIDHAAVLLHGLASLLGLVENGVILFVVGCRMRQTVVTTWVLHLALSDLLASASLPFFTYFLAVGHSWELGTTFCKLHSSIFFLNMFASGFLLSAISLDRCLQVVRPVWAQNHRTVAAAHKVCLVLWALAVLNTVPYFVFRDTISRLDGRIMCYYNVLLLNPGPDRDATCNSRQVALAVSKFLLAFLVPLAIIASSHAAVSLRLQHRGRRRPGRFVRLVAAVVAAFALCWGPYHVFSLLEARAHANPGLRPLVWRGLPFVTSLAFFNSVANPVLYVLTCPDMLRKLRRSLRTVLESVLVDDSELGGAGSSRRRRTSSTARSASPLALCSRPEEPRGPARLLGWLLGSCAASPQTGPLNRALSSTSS
Put plainly: Displacement of [3H]PGD2 from human Prostanoid DP2 receptor expressed in HEK293-EBNA cells after 60 mins by scintillation counting. In kind it is cell-based.

In test [5] the target is T4, Prostaglandin E2 receptor EP3 subtype (Homo sapiens, UniProt P43115).
T4 sequence (P43115 whole entry): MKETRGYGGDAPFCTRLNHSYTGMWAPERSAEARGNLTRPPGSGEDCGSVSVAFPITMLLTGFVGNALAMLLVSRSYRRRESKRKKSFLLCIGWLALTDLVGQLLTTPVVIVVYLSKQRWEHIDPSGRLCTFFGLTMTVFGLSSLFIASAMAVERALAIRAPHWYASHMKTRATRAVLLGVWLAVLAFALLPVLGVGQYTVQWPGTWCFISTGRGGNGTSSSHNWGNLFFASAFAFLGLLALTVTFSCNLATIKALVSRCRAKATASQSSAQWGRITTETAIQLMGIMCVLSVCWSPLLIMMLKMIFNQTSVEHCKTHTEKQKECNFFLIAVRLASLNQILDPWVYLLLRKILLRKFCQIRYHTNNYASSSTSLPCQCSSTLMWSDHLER
Description: Displacement of [3H]PGE2 from human prostanoid EP3 receptor expressed in HEK293-EBNA cells after 60 mins by scintillation counting. In kind it is cell-based.

Test [6] concerns the target T1, Prostaglandin E2 receptor EP4 subtype. Put plainly: Antagonist activity at human prostanoid EP4 receptor expressed in HEK293 cells assessed as inhibition of PGE2-induced cAMP accumulation by scintillation proximity assay. In kind it is functional, cell-based. The gist of the method: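 Read-out was inhibition of PGE2-induced cAMP accumulation at EP4. Values are means from at least two independent experiments.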
(Cyclic AMP is a second messenger, typically raised through Gs and lowered through Gi signalling.)

The target in another test is T5, Thromboxane A2 receptor (Homo sapiens, UniProt P21731).
T5 sequence (P21731 whole entry): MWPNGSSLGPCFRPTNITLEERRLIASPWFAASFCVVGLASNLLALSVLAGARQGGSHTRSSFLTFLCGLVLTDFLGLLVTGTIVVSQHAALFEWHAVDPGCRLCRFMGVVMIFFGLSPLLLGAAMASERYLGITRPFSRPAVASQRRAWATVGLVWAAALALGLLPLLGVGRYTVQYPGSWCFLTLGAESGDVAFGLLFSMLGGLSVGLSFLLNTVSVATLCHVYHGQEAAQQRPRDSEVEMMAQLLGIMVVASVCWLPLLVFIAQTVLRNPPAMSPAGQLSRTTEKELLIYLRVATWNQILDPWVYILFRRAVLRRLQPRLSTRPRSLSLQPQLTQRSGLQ
Put plainly: Displacement of [3H]SQ-29548 from human prostanoid TP receptor expressed in HEK293-EBNA cells after 60 mins by scintillation counting. In kind it is cell-based.

Test [7] addresses T6, Prostaglandin E2 receptor EP1 subtype (Homo sapiens, UniProt P34995).
T6 sequence (P34995 whole entry): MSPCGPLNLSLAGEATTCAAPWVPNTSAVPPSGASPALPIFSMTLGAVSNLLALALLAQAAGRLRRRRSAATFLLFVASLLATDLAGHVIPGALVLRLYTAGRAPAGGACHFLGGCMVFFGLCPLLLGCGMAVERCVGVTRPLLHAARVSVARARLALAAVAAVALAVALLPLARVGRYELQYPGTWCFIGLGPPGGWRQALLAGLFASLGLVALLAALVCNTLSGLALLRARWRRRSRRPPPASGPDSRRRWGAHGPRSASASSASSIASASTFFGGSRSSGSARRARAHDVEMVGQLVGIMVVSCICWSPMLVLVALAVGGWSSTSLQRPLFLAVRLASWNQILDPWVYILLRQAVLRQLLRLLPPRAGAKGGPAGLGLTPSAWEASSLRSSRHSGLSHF
Put plainly: Displacement of [3H]PGE2 from human prostanoid EP1 receptor expressed in HEK293-EBNA cells after 60 mins by scintillation counting. In kind it is cell-based.

Test [8] concerns the target Prostaglandin F2-alpha receptor (Homo sapiens, UniProt P43088). Description: Displacement of [3H]PGF2alpha from human prostanoid FP receptor expressed in HEK293-EBNA cells after 60 mins by scintillation counting. In kind it is cell-based.
A further test deals with Rattus norvegicus. Put plainly: Antiinflammatory activity in rat assessed as inhibition of complete Freund's adjuvant-induced paw swelling administered daily once 9 days after adjuvant challenge measured on day 18. In kind it is functional. The method in brief: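 Rat adjuvant-induced arthritis model with daily dosing in mg/kg/day. Dose groups were 0, 0.001, 0.01, 0.1 and 1 mg/kg, plus a non-AIA control group. Primary and secondary paw swelling were scored as % inhibition relative to vehicle-treated arthritic rats, and ED50 was estimated from the dose–response.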

Structures are written as SMILES. A value given as a limit tells only on which side of the number the result lay.

One may read the Ki as the equilibrium dissociation constant of an inhibitor or competing ligand from its target. The IC50 is the concentration at which inhibition is half-maximal. By ED50 is commonly meant the midpoint of the dose-response relation.

Sequence of Prostaglandin E2 receptor EP2 subtype (P43116 whole entry): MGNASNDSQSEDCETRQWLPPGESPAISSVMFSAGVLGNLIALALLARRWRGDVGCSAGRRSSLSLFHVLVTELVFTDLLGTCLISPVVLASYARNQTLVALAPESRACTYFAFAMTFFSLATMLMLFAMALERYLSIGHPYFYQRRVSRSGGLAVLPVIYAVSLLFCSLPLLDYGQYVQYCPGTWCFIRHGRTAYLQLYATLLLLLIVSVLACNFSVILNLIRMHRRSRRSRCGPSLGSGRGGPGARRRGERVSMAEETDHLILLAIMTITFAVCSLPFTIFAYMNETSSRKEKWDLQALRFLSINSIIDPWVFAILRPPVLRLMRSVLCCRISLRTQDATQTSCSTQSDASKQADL
Sequence of Prostaglandin F2-alpha receptor (P43088 whole entry): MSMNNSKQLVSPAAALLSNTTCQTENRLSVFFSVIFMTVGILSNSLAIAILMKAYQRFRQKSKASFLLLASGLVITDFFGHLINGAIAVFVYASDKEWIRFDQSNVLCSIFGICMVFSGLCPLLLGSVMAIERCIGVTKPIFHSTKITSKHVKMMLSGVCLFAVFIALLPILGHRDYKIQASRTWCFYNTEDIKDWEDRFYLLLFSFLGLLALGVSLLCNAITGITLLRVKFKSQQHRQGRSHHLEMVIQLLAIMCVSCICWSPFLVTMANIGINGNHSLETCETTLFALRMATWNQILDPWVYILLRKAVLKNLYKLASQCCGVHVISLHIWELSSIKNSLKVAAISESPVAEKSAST
T1 sequence (P35408 whole entry): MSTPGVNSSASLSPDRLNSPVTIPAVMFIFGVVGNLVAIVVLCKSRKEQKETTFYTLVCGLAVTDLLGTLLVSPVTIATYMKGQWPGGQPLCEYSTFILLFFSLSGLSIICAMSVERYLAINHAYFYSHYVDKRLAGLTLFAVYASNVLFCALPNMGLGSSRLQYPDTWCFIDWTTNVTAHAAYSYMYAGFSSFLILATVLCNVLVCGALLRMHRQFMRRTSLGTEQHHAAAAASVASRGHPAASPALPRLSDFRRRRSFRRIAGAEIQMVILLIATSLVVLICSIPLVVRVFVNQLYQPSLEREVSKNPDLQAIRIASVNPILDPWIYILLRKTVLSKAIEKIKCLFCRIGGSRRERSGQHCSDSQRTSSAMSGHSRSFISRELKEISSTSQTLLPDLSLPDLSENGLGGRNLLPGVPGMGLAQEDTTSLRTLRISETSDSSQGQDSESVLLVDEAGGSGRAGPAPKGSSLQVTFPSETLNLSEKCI
Sequence of Prostacyclin receptor (P43119 whole entry): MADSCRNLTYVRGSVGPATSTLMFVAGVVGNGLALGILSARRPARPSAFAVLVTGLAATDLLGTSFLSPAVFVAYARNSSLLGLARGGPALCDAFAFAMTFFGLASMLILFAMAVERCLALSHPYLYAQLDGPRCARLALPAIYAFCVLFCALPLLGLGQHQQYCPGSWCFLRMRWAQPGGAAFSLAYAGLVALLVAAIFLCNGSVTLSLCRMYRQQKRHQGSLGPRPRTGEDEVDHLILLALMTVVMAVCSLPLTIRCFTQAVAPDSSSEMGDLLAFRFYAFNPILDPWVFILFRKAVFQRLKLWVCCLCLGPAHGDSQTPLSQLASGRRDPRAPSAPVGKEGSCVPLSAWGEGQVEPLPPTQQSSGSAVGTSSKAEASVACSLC

Regarding `C[C@H](NC(=O)c1cccc2ccn(Cc3ccc(C(F)(F)F)cc3)c12)c1ccc(C(=O)O)cc1`, the Ki in test [1] is 0.62 nM; in test [2] it was not below 580 nM; in test [3], 1390 nM; on Prostacyclin receptor, not below 580 nM; in [4] it was not below 580 nM; in test [5], not below 580 nM. The Ki (at Thromboxane A2 receptor; in [7]; in [8]) was not below 580 nM throughout. The IC50 in test [6] worked out at 2.7 nM.
As to `Cc1cc2cccc(C(=O)N[C@@H](C)c3ccc(C(=O)O)cc3)c2n1Cc1cccc(Cl)c1`, the values for the Ki in test [1] and in [3] were 56 nM and 450 nM, respectively.
Regarding `O=C(O)c1ccc(C2(NC(=O)c3cc(Cl)cc4ccn(Cc5ccc(C(F)(F)F)cc5)c34)CC2)cc1`, the Ki in test [1] is 0.31 nM; in test [2], not below 1290 nM; in test [3], 561 nM; at Prostacyclin receptor, not below 1290 nM; in test [4] it was not below 1290 nM; in [5], not below 1290 nM. Moreover, the inhibition constant (Ki) (on Thromboxane A2 receptor; in test [7]; in test [8]) was not below 1290 nM each time. The IC50 in test [6] is 1.26 nM.
Take `C[C@H](NC(=O)c1cccc2ccn(Cc3cc(Cl)cc(OC(F)(F)F)c3)c12)c1ccc(C(=O)O)cc1`: the Ki is 0.38 nM in test [1]; not below 260 nM in test [2]; 49 nM in test [3]; not below 260 nM on Prostacyclin receptor; not below 260 nM in [4]; not below 260 nM in [5]. The Ki (at Thromboxane A2 receptor; in test [7]; in test [8]) was not below 260 nM throughout. In addition, the IC50 in [6] is 1.4 nM.
Take `C[C@H](NC(=O)c1cc(Cl)cc2ccn(Cc3ccc(C(F)(F)F)cc3)c12)c1ccc(C(=O)O)cc1`: the Ki in test [1] is 0.44 nM; in test [2], not below 100 nM; in test [3], 209 nM; at Prostacyclin receptor it was not below 100 nM; in test [4], not below 100 nM; in test [5], not below 100 nM. For the same compound, the Ki (at Thromboxane A2 receptor; in test [7]; in [8]) was not below 100 nM in each case. The half-inhibitory concentration (IC50) in test [6] is 1.12 nM.
For the compound `C[C@H](NC(=O)c1cccc2ccn(Cc3cccc(C(F)(F)F)c3)c12)c1ccc(C(=O)O)cc1`, the Ki in [1] is 4.8 nM; in [2], not below 785 nM; in [3], 885 nM; on Prostacyclin receptor, not below 785 nM; in [4], not below 785 nM; in test [5], not below 785 nM. Further, the Ki (on Thromboxane A2 receptor; in test [7]; in test [8]) was not below 785 nM each time. In test [6], the IC50 worked out at 11.8 nM.
Take `C[C@H](NC(=O)c1cccc2ccn(Cc3cccc(Cl)c3)c12)c1ccc(C(=O)O)cc1`: the Ki in [1] was 2.7 nM; in [2] it was not below 2500 nM; in [3] it was 16 nM; at Prostacyclin receptor, not below 2500 nM; in [4], not below 2500 nM; in test [5], not below 2500 nM. The Ki (on Thromboxane A2 receptor; in test [7]; in test [8]) was not below 2500 nM throughout. The IC50 in test [6] was 5.9 nM.
With `CS(=O)(=O)c1ccc(C2=C(c3ccccc3)C(=O)OC2)cc1` [ROFECOXIB], in the test on Rattus norvegicus, the ED50 came out at 0.7 mg/kg/day.
For `C[C@H](NC(=O)c1cc(Cl)ccc1Oc1ccc(F)cc1)c1ccc(C(=O)O)cc1`, in the test on Rattus norvegicus, the ED80 amounted to 11.5 mg/kg.
Take `C[C@H](NC(=O)c1cccc2c(Cl)cn(Cc3cccc(Cl)c3)c12)c1ccc(C(=O)O)cc1`: the Ki in test [1] is 20.1 nM; in [2], not below 930 nM; in test [3], 14 nM; on Prostacyclin receptor it was not below 930 nM; in test [4], not below 930 nM; in [5] it was not below 930 nM. Moreover, the Ki (at Thromboxane A2 receptor; in [7]; in [8]) was not below 930 nM each time.
Turning to `Cc1cn(Cc2cccc(Cl)c2)c2c(C(=O)N[C@@H](C)c3ccc(C(=O)O)cc3)cccc12`, the Ki in test [1] came to 39.5 nM; in test [3] it was 1200 nM.
With `C[C@H](NC(=O)c1cc(F)cc2ccn(Cc3cccc(Cl)c3)c12)c1ccc(C(=O)O)cc1`, the Ki is 2.4 nM in test [1]; not below 504 nM in [2]; 404 nM in [3]; not below 504 nM at Prostacyclin receptor; not below 504 nM in [4]; not below 504 nM in test [5]. The inhibition constant (Ki) (at Thromboxane A2 receptor; in [7]; in test [8]) was not below 504 nM in each case. In test [6], the IC50 is 3.3 nM.
In the case of `C[C@H](NC(=O)c1cc(Cl)cc2ccn(Cc3cccc(Cl)c3)c12)c1ccc(C(=O)O)cc1`, the Ki in [1] is 0.81 nM; in test [2], not below 110 nM; in test [3], 63 nM; on Prostacyclin receptor it was not below 110 nM; in test [4], not below 110 nM; in test [5], not below 110 nM. Further, the inhibitory constant (Ki) (on Thromboxane A2 receptor; in [7]; in [8]) was not below 110 nM in each case. Besides, the IC50 in [6] was determined as 1.5 nM.

For the origin of these results see ChEMBL document CHEMBL1155539, “Discovery of 4-[1-[([1-[4-(trifluoromethyl)benzyl]-1H-indol-7-yl]carbonyl)amino]cyclopropyl]benzoic acid (MF-766), a highly potent and selective EP4 antagonist for treating inflammatory pain” (Bioorg Med Chem Lett, 2010).
